Measurements: ChEMBL document CHEMBL4130382, “Novel unsaturated glycyrrhetic acids derivatives: Design, synthesis and anti-inflammatory activity” (Eur J Med Chem, 2017)
The source made the active and inactive calls. The calls are words filed in the database; no cut-off is given here.

Columns and labels:
[1] = Cytotoxicity against mouse RAW264.7 cells assessed as cell viability at 40 uM after 24 hrs by MTT assay (reference value: 100%); type: cell-based; conditions: read-out: Activity
Procedure, shortened: (§1)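 RAW264.7 cells seeded at 6×10^3 cells/well and cultured 24 h. Compounds diluted in DMEM for 24 h exposure. MTT 0.5 mg/mL added for 4 h, formazan dissolved in DMSO, OD read at 570 nm. Viability given as % of medium-only blank. Three independent experiments.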

RAW264.7 [2] = assay: Antiinflammatory activity in mouse RAW264.7 cells assessed as inhibition of LPS-induced NO production by measuring nitrite level at 40 uM pretreated for 2 hrs followed by LPS challenge measured after 24 hrs by Griess assay relative to control; type: functional
Procedure, shortened: (§2)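 RAW264.7 cells grown in DMEM with 10% FBS plus penicillin/streptomycin at 37 °C and 5% CO2. Seeded at 1×10^5 cells/well and cultured 20 h. Pretreated 2 h with compounds in serum-free medium, then LPS 1 µg/mL for 24 h. Nitrite read with Griess reagent at 540 nm. Inhibition = (LPS-only − treated)/(LPS-only − medium blank) × 100%. Mean ± SD, n = 3.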

RAW264.7 [3] = assay: Antiinflammatory activity in mouse RAW264.7 cells assessed as inhibition of LPS-induced NO production by measuring nitrite level at 20 uM pretreated for 2 hrs followed by LPS challenge measured after 24 hrs by Griess assay; type: functional, cell-based; procedure, shortened: as §2
[4] = Cytotoxicity against mouse RAW264.7 cells assessed as cell viability at 20 uM after 24 hrs by MTT assay (reference value: 100%); type: cell-based; conditions: read-out: Activity; procedure, shortened: as §1
RAW264.7 [5] = assay: Antiinflammatory activity in mouse RAW264.7 cells assessed as inhibition of LPS-stimulated TNF-alpha production preincubated for 2 hrs followed by LPS stimulaton measured after 24 hrs by ELISA; type: functional, cell-based
Procedure, shortened: (§3)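 Cells at 7×10^4/well cultured 24 h, then pretreated 2 h with 10–40 µM compound. LPS 1 µg/mL added for 24 h. IL-6 and TNF-α measured in supernatant by mouse ELISA kits.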

RAW264.7 [6] = assay: Inhibition of LPS-induced JNK phosphorylation in mouse RAW264.7 cells at 10 to 40 uM preincubated with compound followed by LPS stimulation measured after 30 mins by Western blot; type: cell-based
Procedure, shortened: (§4)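 Cells at 2×10^6/well cultured 24 h, then given 10–40 µM compound with LPS 1 µg/mL for 30 min; Bay 11-7082 20 µM as control. Lysates in IP buffer with PMSF; equal protein on 12.5% SDS-PAGE, PVDF. Blocked in 5% milk/TBST, primary antibodies to phospho and total JNK, ERK1/2, p38, IκB and p65 at 1:1000 overnight at 4 °C, ECL detection. Mean ± SD, n = 3.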

[7] = target: Transcription factor p65 (Mus musculus) (UniProt Q04207); assay: Inhibition of LPS-induced NFkappaB p65 phosphorylation in mouse RAW264.7 cells preincubated with compound followed by LPS stimulation measured after 30 mins by Western blot; type: cell-based; procedure, shortened: as §4
Chain of Transcription factor p65 (Mus musculus) (Q04207 whole entry): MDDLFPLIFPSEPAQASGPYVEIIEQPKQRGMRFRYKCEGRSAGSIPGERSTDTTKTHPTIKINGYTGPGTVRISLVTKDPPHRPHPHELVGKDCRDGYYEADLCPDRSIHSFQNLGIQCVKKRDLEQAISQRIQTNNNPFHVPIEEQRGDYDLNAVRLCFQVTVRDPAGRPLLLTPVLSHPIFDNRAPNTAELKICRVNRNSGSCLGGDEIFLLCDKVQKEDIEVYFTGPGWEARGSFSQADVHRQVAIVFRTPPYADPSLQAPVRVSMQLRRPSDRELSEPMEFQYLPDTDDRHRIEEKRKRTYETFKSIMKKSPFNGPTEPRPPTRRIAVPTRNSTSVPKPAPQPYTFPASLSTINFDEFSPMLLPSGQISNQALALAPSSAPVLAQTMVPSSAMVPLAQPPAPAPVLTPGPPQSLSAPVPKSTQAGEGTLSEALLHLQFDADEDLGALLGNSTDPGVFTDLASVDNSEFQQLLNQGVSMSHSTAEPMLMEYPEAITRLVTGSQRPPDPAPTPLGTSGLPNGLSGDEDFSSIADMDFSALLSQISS

RAW264.7 [8] = assay: Antiinflammatory activity in mouse RAW264.7 cells assessed as inhibition of LPS-stimulated iNOS production at 40 uM preincubated with compound followed by LPS stimulation measured after 24 hrs by Western blot relative to control; type: functional
Procedure, shortened: (§5)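 Cells at 2×10^6/well cultured 24 h. Medium replaced with fresh medium containing 10–40 µM compound, or Bay 11-7082 20 µM as NF-κB inhibitor control, plus LPS 1 µg/mL for 24 h. Lysates in IP buffer with 1 mM PMSF; protein by BCA. Equal protein run on 12.5% SDS-PAGE, PVDF, ECL detection for iNOS and COX-2. Mean ± SD, n = 3.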

RAW264.7 [9] = assay: Inhibition of LPS-induced ERK phosphorylation in mouse RAW264.7 cells at 40 uM preincubated with compound followed by LPS stimulation measured after 30 mins by Western blot; type: cell-based; procedure, shortened: as §4
RAW264.7 [10] = assay: Antiinflammatory activity in mouse RAW264.7 cells assessed as inhibition of LPS-stimulated COX-2 production at 40 uM preincubated with compound followed by LPS stimulation measured after 24 hrs by Western blot relative to control; type: functional; procedure, shortened: as §5
RAW264.7 [11] = assay: Antiinflammatory activity in mouse RAW264.7 cells assessed as inhibition of LPS-stimulated COX-2 production preincubated with compound followed by LPS stimulation measured after 24 hrs by Western blot; type: functional, cell-based; procedure, shortened: as §5
[12] = target: Transcription factor p65 (Mus musculus) (UniProt Q04207); assay: Inhibition of LPS-induced NFkappaB p65 nuclear translocation in mouse RAW264.7 cells at 20 to 40 uM preincubated for 1 hr followed by LPS stimulation measured after 3 hrs by DAPI staining-based immunofluorescence assay; type: cell-based
Procedure, shortened: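 Cells at 7×10^4/well cultured 24 h, pretreated with 20 or 40 µM compound, then LPS 1 µg/mL for 3 h. Fixed in 4% formaldehyde, permeabilized with 0.3% Triton X-100, blocked with 5% BSA. Stained overnight with anti-p65, then Alexa Fluor 488 anti-rabbit; nuclei counterstained with DAPI and imaged.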

RAW264.7 [13] = assay: Antiinflammatory activity in mouse RAW264.7 cells assessed as inhibition of LPS-stimulated iNOS production preincubated with compound followed by LPS stimulation measured after 24 hrs by Western blot; type: functional, cell-based; procedure, shortened: as §5
[14] = target: MAP kinase p38 (Mus musculus) (UniProt P47811+O08911+Q9WUI1+Q9Z1B7); assay: Inhibition of LPS-induced p38 MAPK phosphorylation in mouse RAW264.7 cells at 10 to 40 uM preincubated with compound followed by LPS stimulation measured after 30 mins by Western blot; type: cell-based; procedure, shortened: as §4
RAW264.7 [15] = assay: Antiinflammatory activity in mouse RAW264.7 cells assessed as inhibition of LPS-stimulated IL-6 production preincubated for 2 hrs followed by LPS stimulaton measured after 24 hrs by ELISA; type: functional, cell-based; procedure, shortened: as §3

Structure (SMILES): CNC(=O)/C=C/[C@@]1(C)CC[C@]2(C)CC[C@]3(C)C(=CC(=O)[C@@H]4[C@@]5(C)CC[C@H](O)C(C)(C)[C@@H]5CC[C@]43C)[C@@H]2C1
- viability at 24 h, 40 µM [1]: 100%
- inhibition (RAW264.7 [2]): Active
- inhibition (RAW264.7 [3]): Active

Structure (SMILES): CC(C)N(C(=O)/C=C/[C@@]1(C)CC[C@]2(C)CC[C@]3(C)C(=CC(=O)[C@@H]4[C@@]5(C)CC[C@H](O)C(C)(C)[C@@H]5CC[C@]43C)[C@@H]2C1)C(C)C
- viability at 24 h, 20 µM [4]: 95.8%
- inhibition (RAW264.7 [3]): Active

Structure (SMILES): CC(O)CNC(=O)/C=C/[C@@]1(C)CC[C@]2(C)CC[C@]3(C)C(=CC(=O)[C@@H]4[C@@]5(C)CC[C@H](O)C(C)(C)[C@@H]5CC[C@]43C)[C@@H]2C1 (stereo not given in full)
- viability at 24 h, 20 µM [4]: 91.4%
- inhibition (RAW264.7 [2]): Active
- inhibition (RAW264.7 [3]): Active

Structure (SMILES): CC1(C)[C@@H](O)CC[C@]2(C)[C@H]3C(=O)C=C4[C@@H]5C[C@@](C)(C(=O)O)CC[C@]5(C)CC[C@@]4(C)[C@]3(C)CC[C@@H]12 [ENOXOLONE]
- viability at 24 h, 40 µM [1]: 102%
- inhibition (RAW264.7 [2]): Active
- inhibition (RAW264.7 [3]): Active

Structure (SMILES): CC1(C)[C@@H](O)CC[C@]2(C)[C@H]3C(=O)C=C4[C@@H]5C[C@@](C)(/C=C/C(=O)N6CCOCC6)CC[C@]5(C)CC[C@@]4(C)[C@]3(C)CC[C@@H]12
- viability at 24 h, 40 µM [1]: 97.5%
- inhibition (RAW264.7 [2]): inactive
- inhibition (RAW264.7 [3]): inactive

Structure (SMILES): CCOC(=O)/C=C/[C@@]1(C)CC[C@]2(C)CC[C@]3(C)C(=CC(=O)[C@@H]4[C@@]5(C)CC[C@H](OC(C)=O)C(C)(C)[C@@H]5CC[C@]43C)[C@@H]2C1
- viability at 24 h, 20 µM [4]: 94.3%

Structure (SMILES): CN1CCN(C(=O)/C=C/[C@@]2(C)CC[C@]3(C)CC[C@]4(C)C(=CC(=O)[C@@H]5[C@@]6(C)CC[C@H](O)C(C)(C)[C@@H]6CC[C@]54C)[C@@H]3C2)CC1
- inhibition (RAW264.7 [5]): Dose-dependent effect
- inhibition (RAW264.7 [6]): inactive
- inhibition [7]: Dose-dependent effect
- inhibition at 40 µM (RAW264.7 [8]): 76.9%
- viability at 24 h, 40 µM [1]: 96.6%
- inhibition (RAW264.7 [9]): Active
- inhibition at 40 µM (RAW264.7 [2]): > 70%
- inhibition at 40 µM (RAW264.7 [10]): 55.6%
- inhibition (RAW264.7 [11]): Dose-dependent effect
- inhibition [12]: Active
- inhibition (RAW264.7 [13]): Dose-dependent effect
- inhibition [14]: inactive
- IC50 (RAW264.7 [15]): 13.3 µM
- inhibition (RAW264.7 [15]): Dose-dependent effect

Structure (SMILES): CC(C)NC(=O)/C=C/[C@@]1(C)CC[C@]2(C)CC[C@]3(C)C(=CC(=O)[C@@H]4[C@@]5(C)CC[C@H](O)C(C)(C)[C@@H]5CC[C@]43C)[C@@H]2C1
- viability at 24 h, 40 µM [1]: 97.6%
- inhibition (RAW264.7 [3]): Active

Structure (SMILES): CC1(C)[C@@H](O)CC[C@]2(C)[C@H]3C(=O)C=C4[C@@H]5C[C@@](C)(/C=C/C(=O)NNc6ccccc6)CC[C@]5(C)CC[C@@]4(C)[C@]3(C)CC[C@@H]12
- viability at 24 h, 20 µM [4]: 94.8%
- inhibition (RAW264.7 [2]): inactive
- inhibition (RAW264.7 [3]): inactive

Structure (SMILES): Cc1cccc(NC(=O)/C=C/[C@@]2(C)CC[C@]3(C)CC[C@]4(C)C(=CC(=O)[C@@H]5[C@@]6(C)CC[C@H](O)C(C)(C)[C@@H]6CC[C@]54C)[C@@H]3C2)c1
- viability at 24 h, 40 µM [1]: 99.3%
- inhibition (RAW264.7 [2]): inactive
- inhibition (RAW264.7 [3]): inactive

Structure (SMILES): CC1(C)[C@@H](O)CC[C@]2(C)[C@H]3C(=O)C=C4[C@@H]5C[C@@](C)(/C=C/C(=O)NCCc6ccccc6)CC[C@]5(C)CC[C@@]4(C)[C@]3(C)CC[C@@H]12
- viability at 24 h, 20 µM [4]: 93%
- inhibition (RAW264.7 [2]): inactive
- inhibition (RAW264.7 [3]): inactive

Structure (SMILES): CC1(C)[C@@H](O)CC[C@]2(C)[C@H]3C(=O)C=C4[C@@H]5C[C@@](C)(/C=C/C(=O)NNC(N)=O)CC[C@]5(C)CC[C@@]4(C)[C@]3(C)CC[C@@H]12
- viability at 24 h, 20 µM [4]: 96.7%

Structure (SMILES): CCN1CCN(C(=O)/C=C/[C@@]2(C)CC[C@]3(C)CC[C@]4(C)C(=CC(=O)[C@@H]5[C@@]6(C)CC[C@H](O)C(C)(C)[C@@H]6CC[C@]54C)[C@@H]3C2)CC1
- inhibition (RAW264.7 [5]): Dose-dependent effect
- viability at 24 h, 40 µM [1]: 98.4%
- inhibition at 40 µM (RAW264.7 [2]): > 70%
- IC50 (RAW264.7 [15]): 15.5 µM
- inhibition (RAW264.7 [15]): Dose-dependent effect

Structure (SMILES): CC1(C)[C@@H](O)CC[C@]2(C)[C@H]3C(=O)C=C4[C@@H]5C[C@@](C)(/C=C/C(=O)NCCO)CC[C@]5(C)CC[C@@]4(C)[C@]3(C)CC[C@@H]12
- viability at 24 h, 20 µM [4]: 93.6%
- inhibition (RAW264.7 [2]): Active
- inhibition (RAW264.7 [3]): Active

Structure (SMILES): CN(C)C(=O)/C=C/[C@@]1(C)CC[C@]2(C)CC[C@]3(C)C(=CC(=O)[C@@H]4[C@@]5(C)CC[C@H](O)C(C)(C)[C@@H]5CC[C@]43C)[C@@H]2C1
- viability at 24 h, 40 µM [1]: 99.5%
- inhibition (RAW264.7 [2]): Active
- inhibition (RAW264.7 [3]): Active

Structure (SMILES): CC(=O)O[C@H]1CC[C@]2(C)[C@H]3C(=O)C=C4[C@@H]5C[C@@](C)(/C=C/C(=O)OCc6ccccc6)CC[C@]5(C)CC[C@@]4(C)[C@]3(C)CC[C@H]2C1(C)C
- viability at 24 h, 20 µM [4]: 96.9%
- inhibition (RAW264.7 [2]): inactive
- inhibition (RAW264.7 [3]): inactive

Structure (SMILES): CC1(C)[C@@H](O)CC[C@]2(C)[C@H]3C(=O)C=C4[C@@H]5C[C@@](C)(/C=C/C(=O)NCCCCl)CC[C@]5(C)CC[C@@]4(C)[C@]3(C)CC[C@@H]12
- viability at 24 h, 40 µM [1]: 95%

Structure (SMILES): CCNC(=O)/C=C/[C@@]1(C)CC[C@]2(C)CC[C@]3(C)C(=CC(=O)[C@@H]4[C@@]5(C)CC[C@H](O)C(C)(C)[C@@H]5CC[C@]43C)[C@@H]2C1
- viability at 24 h, 40 µM [1]: 92%
- inhibition (RAW264.7 [2]): Active
- inhibition (RAW264.7 [3]): Active

Structure (SMILES): CC1(C)[C@@H](O)CC[C@]2(C)[C@H]3C(=O)C=C4[C@@H]5C[C@@](C)(/C=C/C(=O)O)CC[C@]5(C)CC[C@@]4(C)[C@]3(C)CC[C@@H]12
- viability at 24 h, 40 µM [1]: 99.2%
- inhibition (RAW264.7 [2]): Active
- inhibition (RAW264.7 [3]): Active

Structure (SMILES): CC1(C)[C@@H](O)CC[C@]2(C)[C@H]3C(=O)C=C4[C@@H]5C[C@@](C)(/C=C/C(=O)NCCCN6CCOCC6)CC[C@]5(C)CC[C@@]4(C)[C@]3(C)CC[C@@H]12
- viability at 24 h, 40 µM [1]: 99.8%
- inhibition (RAW264.7 [2]): Active
- inhibition (RAW264.7 [3]): Active
